Published values pooled from the literature.
Cell line: HepG2
Observed: cell growth or viability

COc1ccc(N(Cc2csc(-c3ccc(Br)cc3)n2)C(=O)CCCCCC(=O)NO)cc1  IC50 (MTT; 72 h): 0.57 µM
CN1CCC(NC2CCc3[nH]c4c(C(N)=O)ccc(-c5ccccc5Cl)c4c3C2)CC1 (stereo not drawn)  IC50 (96 h): 0.0202 µM
Fc1ccc2c(-c3nnc(Cc4ccccc4)s3)nn(Cc3ccc(Cl)cc3Cl)c2c1  IC50 (48 h): 230 µM
COc1ccc(N=C2SCC(=O)N2c2nnc(-c3ccc(C(F)(F)F)cc3N=C3SCC(=O)N3c3ccc(OC)cc3)s2)cc1  IC50 (MTT): 70.1 µM
c1ccc(Cn2nc(-c3nc(-c4ccccc4)n[nH]3)c3ccccc32)cc1  IC50 (48 h): 60.8 µM
CSc1ccccc1-c1ccc(C(N)=O)c2[nH]c3c(c12)CC(N)CC3 (stereo not drawn)  IC50: 0.15 µM
CC(=O)OC[C@H]1O[C@@H](n2cc(Cn3c(C(=O)/C=C/c4ccc(F)cc4)nc4ccccc43)nn2)[C@H](OC(C)=O)[C@@H](OC(C)=O)[C@H]1OC(C)=O  IC50 (LDH; 48 h): 1.61 µM
O=C1CS/C(=N\c2cc(C(F)(F)F)ccc2-c2nnc(N3C(=O)CS/C3=N\c3ccc(-c4ccccc4)cc3)s2)N1c1ccc(-c2ccccc2)cc1  IC50 (MTT): 87.7 µM
Fc1ccc2c(-c3nnc(Cc4ccccc4)[nH]3)nn(Cc3ccc(Cl)cc3Cl)c2c1  IC50 (48 h): 21.2 µM
COc1ccc(C[C@H](N)C(=O)N[C@H]2[C@@H](O)[C@H](n3cnc4c(N(C)C)ncnc43)O[C@@H]2CO)cc1  IC50 (resazurin; 72 h): 1.25 µM
CC(C)c1nc(N(C)S(C)(=O)=O)nc(-c2ccc(F)cc2)c1/C=C/[C@@H](O)C[C@@H](O)CC(=O)O  IC50 (MTT; 24 h): 59.1 µg/mL
CCCNC(=S)N/N=C/c1cccc2cc3ccccc3nc12  IC50 (MTT; 48 h): > 50 µM
Cc1cccc([N+](=O)[O-])c1N=C1SCC(=O)N1c1nnc(-c2ccc(C(F)(F)F)cc2N=C2SCC(=O)N2c2c(C)cccc2[N+](=O)[O-])s1  IC50 (MTT): 50.1 µM
N=C(CC(O)c1cc2c(F)cc(F)cc2c2cc(C(F)(F)F)ccc12)Nc1ccc(F)c(F)c1 (stereo not drawn)  IC50 (neutral red; 24 h): 7.8 µM
CCOc1ccc(Nc2c3c(nc4ccccc24)CCC3)cc1  IC50 (resazurin; 72 h): 11.3 µM
O=C1CS/C(=N\c2cc(C(F)(F)F)ccc2-c2nnc(N3C(=O)CS/C3=N\c3ccc(Cl)cc3)s2)N1c1ccc(Cl)cc1  IC50 (MTT): 48.1 µM
COc1ccc(N(Cc2csc(-c3ccccc3)n2)C(=O)CCCCCC(=O)NO)cc1  IC50 (MTT; 72 h): 0.12 µM
c1ccc(-c2noc(-c3nn(Cc4ccncc4)c4ccccc34)n2)cc1  IC50 (48 h): 32.9 µM
C#CCNC(=O)c1c(-c2ccc(OC)cc2)oc2ccc(O)c(CN3CCCCC3)c12  IC50 (resazurin; 18 h): 53.2 µM
O=C1CS/C(=N\c2cc(C(F)(F)F)ccc2-c2nnc(N3C(=O)CS/C3=N\c3ccc(F)cc3)s2)N1c1ccc(F)cc1  IC50 (MTT): 24.1 µM
CC(C)(C)[C@H](NC(=O)/C=C/c1ccc(OP(=O)(O)O)cc1)C(=O)N1CCC[C@H]1C(=O)N(c1ccccc1)c1ccc(I)cc1  IC50 (CCK-8): 2.23 µM
COc1cc([C@@H]2c3cc4c(cc3[C@@H](O[C@@H]3O[C@@H]5CO[C@@H](C)O[C@H]5[C@H](O)[C@H]3O)[C@H]3COC(=O)[C@H]23)OCO4)cc(OC)c1O  IC50 (MTT): 44.5 µM
Fc1ccc2c(-c3nnc(Cc4ccccc4)s3)nn(Cc3ccccc3)c2c1  IC50 (48 h): 29.1 µM
O=C1CS/C(=N\c2cc(C(F)(F)F)ccc2-c2nnc(N3C(=O)CS/C3=N\c3cccc(Cl)c3)s2)N1c1cccc(Cl)c1  IC50 (MTT): 58.1 µM
C#CCn1c(C2CC(c3ccc(F)cc3)=NN2C(C)=O)nc2ccccc21 (stereo not drawn)  IC50 (LDH; 48 h): 3.25 µM
O=C1CS/C(=N\c2ccccc2Cl)N1c1nnc(-c2ccc(C(F)(F)F)cc2/N=C2\SCC(=O)N2c2ccccc2Cl)s1  IC50 (MTT): 55.5 µM
COc1ccc2c(-c3nc(-c4ccccc4)no3)nn(Cc3ccncc3)c2c1  IC50 (48 h): 68.1 µM
NC(=O)c1cnc(NCCc2ccc(O)c(Cl)c2)nc1NCc1ccccc1  IC50 (CCK-8; 48 h): 1.37 µM
COc1cccc2c1C(=O)c1c(O)c3c(c(O)c1C2=O)C[C@@](O)(C(=O)CO)C[C@@H]3O[C@H]1C[C@H](N)[C@H](O)[C@H](C)O1  IC50 (LDH; 48 h): 3.81 µM
O=[N+]([O-])c1ccc(NC(=S)N/N=C/c2cccc3cc4ccccc4nc23)cc1  IC50 (MTT; 48 h): > 50 µM
CCOC(=O)c1c(-c2ccc(OC)cc2)oc2ccc(OCc3cn(Cc4ccccc4)nn3)c(CN3CCCCC3)c12  IC50 (resazurin; 18 h): 70.5 µM
COc1cccc2c1C(=O)c1c(O)c3c(c(O)c1C2=O)C[C@@](O)(C(=O)CO)C[C@@H]3O[C@H]1C[C@H](N)[C@H](O)[C@H](C)O1  IC50 (MTT; 75 h): 0.48 µM
Clc1ccc(Cn2nc(-c3ncc(-c4ccccc4)s3)c3ccccc32)c(Cl)c1  IC50 (48 h): 129 µM
COc1cccc2c1C(=O)c1c(O)c3c(c(O)c1C2=O)C[C@@](O)(C(=O)CO)C[C@@H]3O[C@H]1C[C@H](N)[C@H](O)[C@H](C)O1  IC50 (MTT): 31.2 µM
CC(=O)OC[C@H]1O[C@@H](n2cc(Cn3c(C(C)=O)nc4ccccc43)nn2)[C@H](OC(C)=O)[C@@H](OC(C)=O)[C@H]1OC(C)=O  IC50 (LDH; 48 h): 3.27 µM
CC/C(=C(\c1ccccc1)c1ccc(OCCN(C)C)cc1)c1ccccc1  IC50: 17.4 µM
CC(C)CNC(=S)N/N=C/c1cccc2cc3ccccc3nc12  IC50 (MTT; 48 h): > 50 µM
CC(=O)O[C@@H]1[C@@H](OC(C)=O)[C@H](OC(C)=O)CO[C@H]1n1cc(Cn2c(C(=O)/C=C/c3ccc(F)cc3)nc3ccccc32)nn1  IC50 (LDH; 48 h): 1.67 µM
COc1cccc(NC(=S)N/N=C/c2cccc3cc4ccccc4nc23)c1  IC50 (MTT; 48 h): > 50 µM
FC(F)(F)c1ccc(-c2noc(-c3nn(Cc4ccc(Cl)cc4Cl)c4ccccc34)n2)cc1  IC50 (48 h): 251 µM
COc1cccc2c1C(=O)c1c(O)c3c(c(O)c1C2=O)C[C@@](O)(C(=O)CO)C[C@@H]3O[C@H]1C[C@H](N)[C@H](O)[C@H](C)O1  IC50: 0.06 µM
CCN(CC)CCNC(=O)c1c(C)[nH]c(/C=C2\C(=O)Nc3ccc(F)cc32)c1C  IC50 (SRB): 1.35 µM
